The source made the active and inactive calls. The rule behind the calls is not given here.

The target in assay [1] is T1, Mineralocorticoid receptor (Rattus norvegicus) (UniProt P22199).
T1 sequence (whole entry): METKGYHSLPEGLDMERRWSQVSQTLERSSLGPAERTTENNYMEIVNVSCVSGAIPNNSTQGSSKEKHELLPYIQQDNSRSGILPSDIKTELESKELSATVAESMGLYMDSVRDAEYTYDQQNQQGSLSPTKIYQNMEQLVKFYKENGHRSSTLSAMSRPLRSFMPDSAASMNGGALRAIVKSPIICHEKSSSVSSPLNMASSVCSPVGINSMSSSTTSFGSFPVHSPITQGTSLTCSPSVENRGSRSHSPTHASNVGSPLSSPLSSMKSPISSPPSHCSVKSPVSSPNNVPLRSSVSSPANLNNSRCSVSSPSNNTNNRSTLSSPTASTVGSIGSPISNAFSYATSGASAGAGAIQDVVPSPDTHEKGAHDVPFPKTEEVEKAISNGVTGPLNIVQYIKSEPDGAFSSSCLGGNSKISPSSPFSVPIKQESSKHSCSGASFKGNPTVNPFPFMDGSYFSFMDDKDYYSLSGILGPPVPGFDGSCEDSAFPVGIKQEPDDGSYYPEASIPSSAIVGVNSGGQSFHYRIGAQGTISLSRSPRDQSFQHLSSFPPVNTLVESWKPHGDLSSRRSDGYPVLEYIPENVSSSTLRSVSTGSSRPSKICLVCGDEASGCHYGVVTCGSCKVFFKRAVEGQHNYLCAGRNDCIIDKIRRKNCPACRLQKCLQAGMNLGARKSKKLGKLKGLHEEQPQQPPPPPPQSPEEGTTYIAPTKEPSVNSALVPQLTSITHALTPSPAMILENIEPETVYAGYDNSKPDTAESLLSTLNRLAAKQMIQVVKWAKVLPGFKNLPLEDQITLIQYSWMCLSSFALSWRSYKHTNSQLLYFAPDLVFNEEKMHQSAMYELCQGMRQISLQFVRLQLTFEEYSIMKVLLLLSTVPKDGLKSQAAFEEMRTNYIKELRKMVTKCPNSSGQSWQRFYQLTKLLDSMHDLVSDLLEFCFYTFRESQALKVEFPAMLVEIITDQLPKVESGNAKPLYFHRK
The assay is described as follows: Relative potency as antialdosterone activity compared to spironolactone 1 hr after oral administration; No activity. Type of assay: functional, organism-based. In outline:
(§1)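 Adrenalectomized Wistar rats (140–160 g) were maintained on fluocortolone caproate 1 mg/kg on the day of surgery and fluocortolone 10 mg/kg sc one day before testing. Rats were infused with saline-glucose (0.05% NaCl, 5% glucose) containing aldosterone 50 μg/L at 3 mL/h. Compounds were given orally 1 h before infusion at 6.7, 13.4 and 26.8 mg/kg. Hourly urine Na and K were measured by flame photometry over 10–15 h.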

For assay [2], the target named is T2, Androgen receptor (Rattus norvegicus) (UniProt P15207).
T2 sequence (whole entry): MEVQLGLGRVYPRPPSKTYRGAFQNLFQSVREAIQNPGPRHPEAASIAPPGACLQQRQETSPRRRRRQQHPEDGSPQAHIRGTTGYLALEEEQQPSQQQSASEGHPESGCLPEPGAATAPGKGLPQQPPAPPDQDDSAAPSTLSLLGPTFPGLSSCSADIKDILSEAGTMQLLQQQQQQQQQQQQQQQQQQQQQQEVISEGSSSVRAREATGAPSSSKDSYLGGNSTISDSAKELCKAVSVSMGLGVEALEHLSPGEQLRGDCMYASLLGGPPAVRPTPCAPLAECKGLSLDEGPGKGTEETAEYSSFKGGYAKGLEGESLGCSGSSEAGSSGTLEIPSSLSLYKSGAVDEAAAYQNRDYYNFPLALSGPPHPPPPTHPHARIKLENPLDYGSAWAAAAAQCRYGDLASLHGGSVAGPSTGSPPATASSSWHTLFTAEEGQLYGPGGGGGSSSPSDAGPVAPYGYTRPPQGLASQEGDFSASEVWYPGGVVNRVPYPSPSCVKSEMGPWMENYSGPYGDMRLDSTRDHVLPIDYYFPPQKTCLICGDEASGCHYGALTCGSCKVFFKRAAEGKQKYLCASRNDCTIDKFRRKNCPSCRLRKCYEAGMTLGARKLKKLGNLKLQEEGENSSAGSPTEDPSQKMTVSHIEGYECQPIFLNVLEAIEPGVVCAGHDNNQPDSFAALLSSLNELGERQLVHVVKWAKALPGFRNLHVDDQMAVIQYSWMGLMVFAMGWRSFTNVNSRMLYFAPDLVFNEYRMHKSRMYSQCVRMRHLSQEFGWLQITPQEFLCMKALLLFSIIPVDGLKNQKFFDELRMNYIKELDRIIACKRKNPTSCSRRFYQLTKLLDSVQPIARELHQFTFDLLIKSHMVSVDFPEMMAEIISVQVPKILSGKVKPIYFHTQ
Put plainly: Binding affinity for rat androgen receptor compared to dihydrotestosterone; No affinity.

Assay [3] concerns the target T3, Progesterone receptor (Oryctolagus cuniculus) (UniProt P06186).
T3 sequence (whole entry): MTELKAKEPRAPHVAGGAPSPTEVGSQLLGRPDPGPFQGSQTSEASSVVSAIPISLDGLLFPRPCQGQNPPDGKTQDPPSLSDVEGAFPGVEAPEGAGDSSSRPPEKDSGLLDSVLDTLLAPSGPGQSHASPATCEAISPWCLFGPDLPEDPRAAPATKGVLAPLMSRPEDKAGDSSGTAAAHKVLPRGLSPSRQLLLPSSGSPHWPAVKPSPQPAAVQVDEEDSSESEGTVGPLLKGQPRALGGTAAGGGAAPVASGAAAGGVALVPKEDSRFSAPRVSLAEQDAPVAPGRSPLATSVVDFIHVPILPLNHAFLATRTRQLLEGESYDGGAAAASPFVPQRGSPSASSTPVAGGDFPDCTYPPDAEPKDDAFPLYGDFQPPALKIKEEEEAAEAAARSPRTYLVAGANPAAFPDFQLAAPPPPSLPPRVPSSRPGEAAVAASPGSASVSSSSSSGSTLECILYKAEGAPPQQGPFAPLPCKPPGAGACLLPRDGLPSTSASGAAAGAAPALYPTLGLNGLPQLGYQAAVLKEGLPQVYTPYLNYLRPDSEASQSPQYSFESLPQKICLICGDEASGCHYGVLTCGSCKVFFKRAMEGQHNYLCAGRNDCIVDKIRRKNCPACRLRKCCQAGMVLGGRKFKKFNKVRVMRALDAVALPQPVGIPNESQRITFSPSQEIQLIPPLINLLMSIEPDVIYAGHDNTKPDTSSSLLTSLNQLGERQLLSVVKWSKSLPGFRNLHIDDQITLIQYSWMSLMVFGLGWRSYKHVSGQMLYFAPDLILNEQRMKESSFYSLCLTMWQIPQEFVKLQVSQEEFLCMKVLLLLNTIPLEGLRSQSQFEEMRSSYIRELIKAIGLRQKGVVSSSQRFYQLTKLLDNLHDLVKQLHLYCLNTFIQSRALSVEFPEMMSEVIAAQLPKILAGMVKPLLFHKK
Put plainly: Binding affinity for rat progesterone receptor compared to progesterone.

Assay [4] concerns the target T3, Progesterone receptor (Oryctolagus cuniculus). The assay is described as follows: Binding affinity for rat progesterone receptor compared to progesterone; No affinity.
In assay [5] the target is T1, Mineralocorticoid receptor (Rattus norvegicus). The assay is described as follows: Relative potency as antialdosterone activity compared to spironolactone 1 hr after oral administration. Type of assay: functional, organism-based. Put shortly:
as §1

For assay [6] the target is unchanged. The assay is described as follows: Relative potency as antialdosterone activity compared to spironolactone 1 hr after oral administration; NA denotes no activity. Type of assay: functional, organism-based. In outline: as §1
In assay [7] the target is T3, Progesterone receptor (Oryctolagus cuniculus). Put plainly: Progestational activity in rabbit at 30.0 mg/kg oral dose. Type of assay: functional, organism-based. Further details: dose 30 mg/kg. In outline: (§2)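 Clauberg test in rabbits after oral administration, run by literature procedures. Doses are listed […], and the read-out is the McPhail index.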
For assay [8] the target is unchanged. The assay is described as follows: Progestational activity in rabbit at 0.3 mg/kg oral dose. Type of assay: functional, organism-based. Further details: dose 0.3 mg/kg. Put shortly: as §2
Assay [9] has the same target. Put plainly: Progestational activity in rabbit at 1.0 mg/kg oral dose. Type of assay: functional, organism-based. Further details: dose 1 mg/kg. Put shortly:
as §2

The target is the same in assay [10]. Put plainly: Progestational activity in rabbit at 3.0 mg/kg oral dose. Type of assay: functional, organism-based. Further details: dose 3 mg/kg. In outline:
as §2

Assay [11] deals with T2, Androgen receptor (Rattus norvegicus).

Regarding `CC12CCC(=O)C=C1C1CC1C1C2CC(O)C2(C)C1C1CC1[C@@]21CCC(=O)O1` (some centres undefined), the MRP result in assay [1] was “inactive”. Moreover, the Competition factor result in assay [2] was “inactive”. In addition, the Competition factor in assay [3] came out at 25.

Regarding `CC(=O)S[C@H]1CC(=O)C=C2C3CC3C3C(CCC4(C)C3C3CC3[C@@]43CCC(=O)O3)C21C` (some centres undefined), in [4], the Competition factor result is “inactive”. Also, the MRP in [5] was found to be 100.

Consider `CC12C(=CC(=O)C[C@@H]1C#N)C1CC1C1C2CCC2(C)C1C1CC1[C@@]21CCC(=O)O1` (some centres undefined), for which the MRP entry in assay [6] is “inactive”.

For the molecule `CC1=CC2(C)C(=CC1=O)C1CC1C1C2CCC2(C)C1C1CC1[C@@]21CCC(=O)O1` (some centres undefined), in assay [1], the MRP entry was “inactive”. Further, the Competition factor in assay [3] was determined as 35.

For `C=C1CC2(C)C(=CC1=O)C1CC1C1C2CCC2(C)C1C1CC1[C@@]21CCC(=O)O1` (some centres undefined), the MRP entry in [1] is “inactive”. For the same molecule, the Competition factor entry in assay [2] was “inactive”. In addition, the Competition factor in assay [3] amounted to 18.

In turn, `C[C@@H]1CC2(C)C(=CC1=O)C1CC1C1C2CCC2(C)C1C1CC1[C@@]21CCC(=O)O1` (some centres undefined) had an MRP in assay [5] of less than 100. The Competition factor result in assay [2] is “inactive”. The same molecule yielded a Competition factor in assay [3] of 105.

As to `CC12C=C(Cl)C(=O)C=C1C1CC1C1C2CCC2(C)C1C1CC1[C@@]21CCC(=O)O1` (some centres undefined), the MRP entry in assay [1] was “inactive”. In addition, in assay [3], the Competition factor came out at 33.

Consider `CC12C(=CC(=O)CC1O)C1CC1C1C2CCC2(C)C1C1CC1[C@@]21CCC(=O)O1` (some centres undefined), for which the MRP in [5] came to 45. Also, the Competition factor entry in [2] is “inactive”. The same molecule registered a Competition factor in [3] of 19.

In turn, `CS[C@H]1CC(=O)C=C2C3CC3C3C(CCC4(C)C3C3CC3[C@@]43CCC(=O)O3)C21C` (some centres undefined) had a McPhail index in assay [7] of 3.8. For the same molecule, the Competition factor result in assay [4] and in assay [2] was “inactive” throughout. The same molecule had an MRP in [5] of 240.

Regarding `C[C@]12CCC(=O)C=C1[C@@H]1C[C@@H]1[C@H]1[C@@H]3[C@@H]4C[C@@H]4[C@@]4(CCC(=O)O4)[C@@]3(C)CC[C@@H]12`, the MRP in assay [5] worked out at 685. The Competition factor in assay [3] was 2.7.

As for `CC12C=CC(=O)C=C1C1CC1C1C2CCC2(C)C1C1CC1[C@@]21CCC(=O)O1` (some centres undefined), the McPhail index in assay [8] came to 1; in assay [9], 2.2; in assay [10], 2.7. Besides, the MRP in [5] worked out at 745. In addition, the Competition factor in assay [11] worked out at 150; in [3] it was 6.5.

The molecule `C[C@H]1CC2(C)C(=CC1=O)C1CC1C1C2CCC2(C)C1C1CC1[C@@]21CCC(=O)O1` (some centres undefined) came in with an MRP in assay [5] of 100. Moreover, in [2], the Competition factor result was “inactive”. In [3], this molecule returned a Competition factor of 30.

In assay [7], `CC12C(=CC(=O)C[C@@H]1S)C1CC1C1C2CCC2(C)C1C1CC1[C@@]21CCC(=O)O1` (some centres undefined) had a McPhail index of 3.5. The MRP in [5] is more than 100. The Competition factor in assay [11] is 63; in [3] it was 5.8.

Molecule `C[C@H]1CC(=O)C=C2C3CC3C3C(CCC4(C)C3C3CC3[C@@]43CCC(=O)O3)C21C` (some centres undefined) registered an MRP in [5] of 100. The Competition factor in assay [11] was found to be 70.

Consider `CC12C(=CC(=O)[C@@H]3C[C@@H]31)C1CC1C1C2CCC2(C)C1C1CC1[C@@]21CCC(=O)O1` (some centres undefined), for which the MRP in [5] stood at 520. The Competition factor turned out to be 25 in assay [11] and 2.1 in assay [3].

On to `CC12CCC(=O)C(Cl)=C1C1CC1C1C2CCC2(C)C1C1CC1[C@@]21CCC(=O)O1` (some centres undefined), for which, in assay [1], the MRP result is “inactive”.

Molecule `CC(=O)S[C@@H]1CC2=CC(=O)CC[C@]2(C)[C@H]2CC[C@@]3(C)[C@@H](CC[C@@]34CCC(=O)O4)[C@H]12` showed an MRP in assay [5] of 100. In addition, in [3], the Competition factor came out at 21.

`CC12CCC(=O)C=C1C1CC1C1C2[C@H](O)CC2(C)C1C1CC1[C@@]21CCC(=O)O1` (some centres undefined): the MRP result in assay [1] is “inactive”. In assay [2], the Competition factor result was “inactive”. This molecule also came in with a Competition factor in assay [3] of 195.

Values taken from ChEMBL document CHEMBL1122986, “Aldosterone antagonists. 1. Synthesis and activities of 6 beta,7 beta:15 beta,16 beta-dimethylene steroidal spirolactones” (J Med Chem, 1985).
